Experimental data published in paper PMC3703919 (Clinical cancer research : an official journal of the …, 2009).

Key:
[1] = test system: patients with advanced solid tumors; experiment: Phase I dose escalation: toxicity assessment; assay type: in vivo, human
In short: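 Cohorts of three started at 100 μg/kg s.c. daily ×5 per 21-d cycle, with planned levels of 100–1,000 μg/kg. One DLT expanded a cohort to six. DLT was grade ≥3 toxicity at least possibly treatment-related, and MTD allowed ≤1/6 with DLT. Exam and labs ran weekly in cycle 1, then on day 1 of later cycles, graded by CTCAE v3.0.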

[2] = Pharmacokinetics: plasma Ang-; assay type: in vivo, human
[3] = 18 patients, 100-700 μg/kg s.c. daily x5 every 21 d, CTCAE v3.0, count

CC[C@H](C)[C@H](NC(=O)[C@H](Cc1ccc(O)cc1)NC(=O)[C@@H](NC(=O)[C@H](CCCNC(=N)N)NC(=O)[C@@H](N)CC(=O)O)C(C)C)C(=O)N[C@@H](Cc1c[nH]cn1)C(=O)N1CCC[C@H]1C(=O)O [Ang-(1-7), Angiotensin-(1-7)]
SAE possibly related to Ang-(1-7) ([1]; 400 μg/kg, one patient with metastatic pancreatic cancer, first cycle): grade 3 deep vein thrombosis | dose-limiting toxicities encountered ([1]; 700 μg/kg dose): stroke (grade 4) and reversible cranial neuropathy (grade 3) | Cerebrovascular ischemia, grade 2, adverse events at least possibly related to treatment [1, 3]: 0 | Cerebrovascular ischemia, grade 3, adverse events at least possibly related to treatment [1, 3]: 0 | Cerebrovascular ischemia, grade 4, adverse events at least possibly related to treatment [1, 3]: 1 | Cerebrovascular ischemia, total, adverse events at least possibly related to treatment [1, 3]: 1 | Fatigue, grade 2, adverse events at least possibly related to treatment [1, 3]: 2 | Fatigue, grade 3, adverse events at least possibly related to treatment [1, 3]: 0 | Fatigue, grade 4, adverse events at least possibly related to treatment [1, 3]: 0 | Fatigue, total, adverse events at least possibly related to treatment [1, 3]: 2 | Gingival regression, grade 2, adverse events at least possibly related to treatment [1, 3]: 1 | Gingival regression, grade 3, adverse events at least possibly related to treatment [1, 3]: 0 | Gingival regression, grade 4, adverse events at least possibly related to treatment [1, 3]: 0 | Gingival regression, total, adverse events at least possibly related to treatment [1, 3]: 1 | Hypocalcemia, grade 2, adverse events at least possibly related to treatment [1, 3]: 1 | Hypocalcemia, grade 3, adverse events at least possibly related to treatment [1, 3]: 0 | Hypocalcemia, grade 4, adverse events at least possibly related to treatment [1, 3]: 0 | Hypocalcemia, total, adverse events at least possibly related to treatment [1, 3]: 1 | Muscle weakness, grade 2, adverse events at least possibly related to treatment [1, 3]: 1 | Muscle weakness, grade 3, adverse events at least possibly related to treatment [1, 3]: 0 | Muscle weakness, grade 4, adverse events at least possibly related to treatment [1, 3]: 0 | Muscle weakness, total, adverse events at least possibly related to treatment [1, 3]: 1 | Musculoskeletal pain, grade 2, adverse events at least possibly related to treatment [1, 3]: 2 | Musculoskeletal pain, grade 3, adverse events at least possibly related to treatment [1, 3]: 0 | Musculoskeletal pain, grade 4, adverse events at least possibly related to treatment [1, 3]: 0 | Musculoskeletal pain, total, adverse events at least possibly related to treatment [1, 3]: 2 | Neuropathy, cranial, grade 2, adverse events at least possibly related to treatment [1, 3]: 0 | Neuropathy, cranial, grade 3, adverse events at least possibly related to treatment [1, 3]: 1 | Neuropathy, cranial, grade 4, adverse events at least possibly related to treatment [1, 3]: 0 | Neuropathy, cranial, total, adverse events at least possibly related to treatment [1, 3]: 1 | Orthostasis, grade 2, adverse events at least possibly related to treatment [1, 3]: 1 | Orthostasis, grade 3, adverse events at least possibly related to treatment [1, 3]: 0 | Orthostasis, grade 4, adverse events at least possibly related to treatment [1, 3]: 0 | Orthostasis, total, adverse events at least possibly related to treatment [1, 3]: 1 | Thrombosis/thrombus/embolism, grade 2, adverse events at least possibly related to treatment [1, 3]: 0 | Thrombosis/thrombus/embolism, grade 3, adverse events at least possibly related to treatment [1, 3]: 1 | Thrombosis/thrombus/embolism, grade 4, adverse events at least possibly related to treatment [1, 3]: 0 | Thrombosis/thrombus/embolism, total, adverse events at least possibly related to treatment [1, 3]: 1 | hematologic toxicity ([1]; all dose levels 100-700 μg/kg, 18 patients): No hematologic toxicity was observed | bleeding complications or episodes of hypertension ([1]; all dose levels, 18 patients): No bleeding complications or episodes of hypertension were observed | patients with mild muscle cramps ([1]; all dose levels, 18 patients): three | treatment-related deaths ([1]; all dose levels, 18 patients): no treatment-related deaths | recommended phase II dose ([1]; s.c. once daily for 5 consecutive days on a 3-week cycle): 0.4 mg/kg | Tmax ([2]; human, sc): 1 h | dose-dependent increases in drug exposure ([2]; s.c. 100-700 μg/kg, RIA): observed only at the highest dose level
